Test results: ChEMBL document CHEMBL1129542, “trans-2-Aryl-N,N-dipropylcyclopropylamines: synthesis and interactions with 5-HT(1A) receptors” (J Med Chem, 1996)

Columns and labels:
[1] = biological target: T1, 5-hydroxytryptamine receptor 1A (Rattus norvegicus, UniProt P19327); test: In vitro binding affinity of compound towards 5-hydroxytryptamine 1A receptor was determined using [3H]8-OH-DPAT as radioligand; range=16-20
T1 sequence (P19327 whole entry): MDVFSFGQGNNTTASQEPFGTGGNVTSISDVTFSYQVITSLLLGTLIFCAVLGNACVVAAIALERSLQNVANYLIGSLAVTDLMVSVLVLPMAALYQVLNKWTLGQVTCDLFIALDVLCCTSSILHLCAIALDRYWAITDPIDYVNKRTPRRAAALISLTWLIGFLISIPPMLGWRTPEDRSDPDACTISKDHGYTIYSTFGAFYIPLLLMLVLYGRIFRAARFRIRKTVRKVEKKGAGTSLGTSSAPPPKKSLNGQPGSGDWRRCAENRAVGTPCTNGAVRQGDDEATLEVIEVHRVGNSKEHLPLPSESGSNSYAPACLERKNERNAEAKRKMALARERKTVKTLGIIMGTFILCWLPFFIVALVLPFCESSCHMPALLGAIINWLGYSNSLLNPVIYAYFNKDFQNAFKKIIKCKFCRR
Method in brief: (§1)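 Rat (male Sprague–Dawley) cortex plus hippocampus membranes, washed twice in 50 mM Tris-HCl with 4.0 mM CaCl2 and 5.7 mM ascorbate, pH 7.5, pretreated with 10 μM pargyline. Competition against 2 nM [3H]-8-OH-DPAT with 1–300 nM compound, 5 mg/mL tissue, 37 °C for 10 min, then filtration. Nonspecific binding defined with 10 μM 5-HT. […] Range derived from the standard error of the estimate.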

[2] = biological target: T1, 5-hydroxytryptamine receptor 1A; test: In vitro binding affinity of compound towards 5-hydroxytryptamine 1A receptor was determined using [3H]8-OH-DPAT as radioligand; range=160-430; method in brief: as §1
[3] = biological target: T1, 5-hydroxytryptamine receptor 1A; test: In vitro binding affinity of compound towards 5-hydroxytryptamine 1A receptor was determined using [3H]8-OH-DPAT as radioligand; range=710-980; method in brief: as §1
[4] = biological target: T1, 5-hydroxytryptamine receptor 1A; test: In vitro binding affinity of compound towards 5-hydroxytryptamine 1A receptor was determined using [3H]8-OH-DPAT as radioligand; range=12-14; method in brief: as §1
[5] = biological target: T1, 5-hydroxytryptamine receptor 1A; test: In vitro binding affinity of compound towards 5-hydroxytryptamine 1A receptor was determined using [3H]8-OH-DPAT as radioligand; range=78-140; method in brief: as §1
[6] = biological target: T1, 5-hydroxytryptamine receptor 1A; test: In vitro binding affinity of compound towards 5-hydroxytryptamine 1A receptor was determined using [3H]8-OH-DPAT as radioligand; range=85-130; method in brief: as §1
[7] = biological target: T1, 5-hydroxytryptamine receptor 1A; test: In vitro binding affinity of compound towards 5-hydroxytryptamine 1A receptor was determined using [3H]8-OH-DPAT as radioligand; method in brief: as §1
[8] = biological target: T1, 5-hydroxytryptamine receptor 1A; test: In vitro binding affinity of compound towards 5-hydroxytryptamine 1A receptor was determined using [3H]-8-OH-DPAT as radioligand; range=39-87; method in brief: as §1
[9] = biological target: T1, 5-hydroxytryptamine receptor 1A; test: In vitro binding affinity of compound towards 5-hydroxytryptamine 1A receptor was determined using [3H]-8-OH-DPAT as radioligand; range=21-28; method in brief: as §1
[10] = biological target: T1, 5-hydroxytryptamine receptor 1A; test: In vitro binding affinity of compound towards 5-hydroxytryptamine 1A receptor was determined using [3H]8-OH-DPAT as radioligand; range=20-23; method in brief: as §1
[11] = biological target: T1, 5-hydroxytryptamine receptor 1A; test: In vitro binding affinity of compound towards 5-hydroxytryptamine 1A receptor was determined using [3H]8-OH-DPAT as radioligand; range=184-503; method in brief: as §1
[12] = biological target: T1, 5-hydroxytryptamine receptor 1A; test: In vitro binding affinity of compound towards 5-hydroxytryptamine 1A receptor was determined using [3H]8-OH-DPAT as radioligand; range=19-23
[13] = biological target: T1, 5-hydroxytryptamine receptor 1A; test: In vitro binding affinity of compound towards 5-hydroxytryptamine 1A receptor was determined using [3H]-8-OH-DPAT as radioligand; range=48-77; method in brief: as §1
[14] = biological target: T1, 5-hydroxytryptamine receptor 1A; test: In vitro binding affinity of compound towards 5-hydroxytryptamine 1A receptor was determined using [3H]8-OH-DPAT as radioligand; range=89-280; method in brief: as §1
[15] = biological target: T1, 5-hydroxytryptamine receptor 1A; test: In vitro binding affinity of compound towards 5-hydroxytryptamine 1A receptor was determined using [3H]8-OH-DPAT as radioligand; range=2.7-3.6; method in brief: as §1
[16] = biological target: T1, 5-hydroxytryptamine receptor 1A; test: In vitro binding affinity of compound towards 5-hydroxytryptamine 1A receptor was determined using [3H]8-OH-DPAT as radioligand; range=63-95; method in brief: as §1
[17] = biological target: T1, 5-hydroxytryptamine receptor 1A; test: In vitro binding affinity of compound towards 5-hydroxytryptamine 1A receptor was determined using [3H]8-OH-DPAT as radioligand; range=174-224; method in brief: as §1

CCCN(CCC)[C@@H]1C[C@H]1c1ccccc1OC
Ki [1]: 17 nM

CCCN(CCC)[C@H]1C[C@@H]1c1ccccc1OC
Ki [2]: 230 nM

CCCN(CCC)[C@H]1C[C@@H]1c1cccs1
Ki [3]: 820 nM

CCCN(CCC)[C@@H]1C[C@H]1c1cccs1
Ki [4]: 11 nM

CCCN(CCC)C1CC1c1cccs1 (stereo not given)
Ki [4]: 13 nM

CCCN(CCC)C1CC1c1cc(F)ccc1O (stereo not given)
Ki [5]: 99 nM

CCCN(CCC)C1CC1c1cccc(F)c1 (stereo not given)
Ki [6]: 100 nM

CCCN(CCC)C1CC1c1cc2ccccc2s1 (stereo not given)
Ki [7]: > 1000 nM

CCCN(CCC)[C@@H]1C[C@H]1c1cc(F)ccc1OC
Ki [8]: 60 nM

CCCN(CCC)C1CC1c1ccccc1 (stereo not given)
Ki [9]: 24 nM

CCCN(CCC)C1CC1c1ccccc1Br (stereo not given)
Ki [10]: 22 nM

CCCN(CCC)[C@H]1C[C@@H]1c1cc(F)ccc1O
Ki [11]: 348 nM

CCCN(CCC)C1CC1c1ccsc1 (stereo not given)
Ki [12]: 21 nM

CCCN(CCC)C1CC1c1ccccc1F (stereo not given)
Ki [13]: 59 nM

CCCN(CCC)C1CC1c1ccccc1C(F)(F)F (stereo not given)
Ki [7]: > 1000 nM

CCCN(CCC)C1CC1c1cccc(Cl)c1Cl (stereo not given)
Ki [7]: > 300 nM

CCCN(CCC)C1CC1c1cc(F)ccc1OC (stereo not given)
Ki [14]: 140 nM

CCCN(CCC)[C@@H]1C[C@H]1c1cc(F)ccc1O
Ki [15]: 3.2 nM

CCCN(CCC)C1CC1c1ccc(F)cc1 (stereo not given)
Ki [16]: 76 nM

CCCN(CCC)[C@H]1C[C@@H]1c1cc(F)ccc1OC
Ki [17]: 199 nM
